Measurements as given in article PMC10788905 (Journal of Medicinal Chemistry, 2023).
Where a name gives a salt, the structure may show the parent alone.

What was measured:
[1] = Liver microsomal stability, mouse and human, UDPGA; type: in vitro ADME; conditions: for m,h-LM % at 120 min / m,h-LM t1/2: mouse and human liver microsomes; for m,h-LM % at 120 min: UDPGA, compound remaining at 120 min; for half-life at 4.6 μM: mouse and human, liver microsomes with alamethicin, pH 7.5; for m,h-LM t1/2: UDPGA cofactor
In short: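 Phase II: compound from a 10 mM DMSO stock (4.6 μM final) was preincubated 15 min at 37 °C with mouse or human liver microsomes plus alamethicin in 0.1 M Tris-HCl pH 7.5, 10% DMSO. UDPGA, D-saccharic acid lactone and MgCl₂ were added and incubated 2 h at 37 °C. Samples at 0–120 min were quenched in cold MeCN with internal standard. No-cofactor matrix controls were run. Mean of ≥2 experiments, duplicates.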

[2] = test system: breast cancer BT-474; conditions: after 72 h treatment; cited from earlier work
[3] = test system: melanoma A375 cells expressing GFP-LC3; experiment: GFP-LC3 reporter autophagy assay; type: cell-based, human; conditions: 24 h treatment; for GFP-LC3-positive autophagosomes (fluorescent dots per cell): different concentrations
In short: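 A375 melanoma cells were stably transfected with EGFP-LC3B and G418-selected; the clone used was validated with 10 μM chloroquine. Cells on glass-bottom plates were exposed to varied compound concentrations for 24 h, fixed in 4% PFA and Hoechst 33342-stained. GFP-LC3 perinuclear dots per cell were counted by fluorescence microscopy, ten fields per dose, four independent replicates.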

[4] = test system: several tumor cell lines; conditions: cited from earlier work
[5] = test system: human ether-a-go-go-related gene (hERG) potassium channel; conditions: cited from earlier work
[6] = test system: xenograft models; conditions: doses lower than 50 mg/kg (ip daily); cited from earlier work
[7] = Tolerability studies; type: in vivo, female CD1 mice; conditions: for reduction in body weight: after 8 days
In short: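 Female CD1 mice (8–9 weeks, 4-day acclimation), 3 per group, received ip compound in saline; controls got saline ip daily. Regimens: 138 μmol/kg daily or every other day; 69 μmol/kg daily or 3 days on/2 off, over an 8-day period. Behavior, body weight, food and water intake were recorded daily. Weight on the pre-treatment day was set to 100%.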

[8] = test system: A375 xenografts; experiment: A375 subcutaneous xenograft model; type: in vivo, female NMRI-Foxn1nu mice
[9] = test system: BT-474 cells; experiment: Apoptosis in BT-474; type: cell-based, human; conditions: BT-474, different concentrations, 24 h
In short: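 Poly-caspase activity detected with a live-cell red/green caspase apoptosis detection kit. Cleaved PARP measured by immunoblot in TBS-T with 5% BSA: primary antibody 1:2000, GAPDH loading control 1:100000, HRP-conjugated secondaries 1:10000.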

[10] = 30 mg/kg ip, 3/5 d schedule, day 15

COc1cc(C2(NCc3cccc(CC4CCN(C)CC4)c3)CCCC2)ccc1F [Compound 9, 1-(4-Fluoro-3-methoxy-phenyl)-N-[[3-[(1-methyl-4-piperidyl)methyl]phenyl]methyl]cyclopentanamine Dihydrochloride]
m,h-LM % at 120 min [1]: > 95% | half-life at 4.6 μM [1]: > 2 h

CN1CC2(CC(Cc3cccc(CNC4(c5ccc(F)cc5)CCCC4)c3)C2)C1 [Compound 21, 1-(4-Fluorophenyl)-N-[[3-[(2-methyl-2-azaspiro[3.3]heptan-6-yl)methyl]phenyl]methyl]cyclopentanamine Dihydrochloride]
half-life at 4.6 μM [1]: > 2 h

Fc1ccc(C2(NCc3cc(CC4CCNCC4)ccc3F)CCCC2)cc1 [Compound 25, 1-(4-Fluorophenyl)-N-[[2-fluoro-5-(4-piperidylmethyl)phenyl]methyl]cyclopentanamine Dihydrochloride]
m,h-LM t1/2 [1]: > 2 h

CN1CCN(Cc2cc(CNC3(c4ccccc4F)CCCC3)ccc2O)CC1 [Compound 1a, 4-[[[1-(2-fluorophenyl)cyclopentyl]amino]methyl]-2-[(4-methylpiperazin-1-yl)methyl]phenol]
IC50 [2]: 30.1 µM

CN1CCC(Cc2cccc(CNC3(c4ccc(F)cc4)CCCC3)c2)CC1 [Compound 1e]
m,h-LM % at 120 min [1]: > 95% | half-life at 4.6 μM [1]: > 2 h | GFP-LC3-positive autophagosomes (fluorescent dots per cell) [3]: dose-dependent accumulation | IC50 [2]: 2.1 µM | in vitro anticancer activity, times higher than CQ [4]: up to 50 times

COc1cc(F)ccc1C1(NCc2cccc(CC3CCN(C)CC3)c2)CCCC1 [Compound 5, 1-(4-Fluoro-2-methoxy-phenyl)-N-[[3-[(1-methyl-4-piperidyl)methyl]phenyl]methyl]cyclopentanamine Dihydrochloride]
m,h-LM % at 120 min [1]: > 95% | half-life at 4.6 μM [1]: > 2 h

CN1CCC(Cc2ccc(O)c(CNC3(c4ccc(F)cc4)CCCC3)c2)CC1 [Compound 15, 2-[[[1-(4-Fluorophenyl)cyclopentyl]amino]methyl]-4-[(1-methyl-4-piperidyl)methyl]phenol Dihydrochloride]
half-life at 4.6 μM [1]: > 2 h

CN1CCC(Cc2cc(CNC3(c4ccc(F)cc4)CCCC3)ccc2O)CC1 [Compound 12, 4-[[[1-(4-Fluorophenyl)cyclopentyl]amino]methyl]-2-[(1-methyl-4-piperidyl)methyl]phenol Dihydrochloride]
half-life at 4.6 μM [1]: > 2 h

CCN(CC)CCCC(C)Nc1ccnc2cc(Cl)ccc12 (stereo not shown) [CQ, Chloroquine]
concentrations blocking hERG activity [5]: single-digit | efficacy in xenograft models [6]: completely ineffective

Fc1ccc(C2(NCc3ccc(F)c(CC4CCNCC4)c3)CCCC2)cc1 [Compound 24, 1-(4-Fluorophenyl)-N-[[4-fluoro-3-(4-piperidylmethyl)phenyl]methyl]cyclopentanamine Dihydrochloride]
m,h-LM t1/2 [1]: > 2 h | half-life at 4.6 μM [1]: > 2 h | increase in fluorescent dots compared with 1e ([3]; all the doses tested): significantly higher increase | GFP-LC3-positive autophagosomes (fluorescent dots per cell) [3]: dose-dependent accumulation | reduction in body weight ([7]; 69 μmol/kg (31 mg/kg) ip daily): ≤ 5% | tolerability (body weight, water and food intake) ([7]; 69 μmol/kg (31 mg/kg) ip, 3/5 d schedule, 15-day period): well tolerated | signs of arched backs and lethargy ([7]; 138 μmol/kg (62 mg/kg) ip daily): did not observe clear signs of arched backs and lethargy | animal body weight ([7]; 138 μmol/kg (62 mg/kg) ip daily, after 2 days of treatment): significantly reduced | reduction in body weight ([7]; 138 μmol/kg (62 mg/kg) ip every other day): ≤ 5% | tumor expression of REV-ERB target genes BMAL1 and PEPCK ([8]; 30 mg/kg ip for 2 days, tumors collected after 48 h, versus control): significantly higher expression | average tumor volume (excised tumors) [8, 10]: 307.7 mm^3 | average tumor weight [8, 10]: 0.365 g | effects on body weight ([8]; 30 mg/kg ip, 3/5 d schedule, mice bearing A375 xenografts): negligible effects | caspase-activity and cleaved PARP protein levels [9]: dose-dependent induction

CN1CCC(Cc2cccc(CNC3(c4ccc(F)cc4O)CCCC3)c2)CC1 [Compound 6, 5-Fluoro-2-[1-[[3-[(1-methyl-4-piperidyl)methyl]phenyl]methylamino]cyclopentyl]phenol Dihydrochloride]
m,h-LM % at 120 min [1]: > 95% | half-life at 4.6 μM [1]: > 2 h

CN1CCC(Cc2cccc(CNC3(c4ccc(F)c(O)c4)CCCC3)c2)CC1 [Compound 10, 2-Fluoro-5-[1-[[3-[(1-methyl-4-piperidyl)methyl]phenyl]methylamino]cyclopentyl]phenol Dihydrochloride]
m,h-LM % at 120 min [1]: > 95%

CN1CCC(Cc2cccc(CNC3(c4ccc(F)c(F)c4)CCCC3)c2)CC1 [Compound 7, 1-(3,4-Difluorophenyl)-N-[[3-[(1-methyl-4-piperidyl)methyl]phenyl]methyl]cyclopentanamine;dihydrochloride]
m,h-LM % at 120 min [1]: > 95% | half-life at 4.6 μM [1]: > 2 h

CCN(CCO)CCCC(C)Nc1ccnc2cc(Cl)ccc12 (stereo not shown) [HCQ, hydroxychloroquine]
concentrations blocking hERG activity [5]: single-digit

CN1CCC(Cc2ccc(F)c(CNC3(c4ccc(F)cc4)CCCC3)c2)CC1 [Compound 14, N-[[2-Fluoro-5-[(1-methyl-4-piperidyl)methyl]phenyl]methyl]-1-(4-fluorophenyl)cyclopentanamine Dihydrochloride]
half-life at 4.6 μM [1]: > 2 h

CN1CCC(Cc2cc(CNC3(c4ccc(F)cc4)CCCC3)ccc2F)CC1 [Compound 11, N-[[4-Fluoro-3-[(1-methyl-4-piperidyl)methyl]phenyl]methyl]-1-(4-fluorophenyl)cyclopentanamine Dihydrochloride]
half-life at 4.6 μM [1]: > 2 h

CN1CCC(Cc2cc(CNC3(c4ccc(F)cc4)CCCC3)c(F)cc2F)CC1 [Compound 16, N-[[2,4-Difluoro-5-[(1-methyl-4-piperidyl)methyl]phenyl]methyl]-1-(4-fluorophenyl)cyclopentanamine Dihydrochloride]
half-life at 4.6 μM [1]: > 2 h

COc1cc(F)ccc1C1(NCc2ccc(F)c(CC3CCN(C)CC3)c2)CCCC1 [Compound 22, 1-(4-Fluoro-2-methoxy-phenyl)-N-[[4-fluoro-3-[(1-methyl-4-piperidyl)methyl]phenyl]methyl]cyclopentanamine Dihydrochloride]
half-life at 4.6 μM [1]: > 2 h
